# From PubChem
# A selection: hits, their analogues and other compounds. The true share with any hit is near 4.5%.
# MrgX1 antagonist – human MrgX1 receptor antagonism, primary screen. Q96LB2. MRGX1-HEK293 calcium flux, Fluo-4, BAM8-22 antagonism; hits give low values. B-score at 10 µM. actives 1.3% (n = 310,000). AID 588676;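 active means calcium-response B-score plate-corrected more than 3 library SD below zero, starting fluorescence within 5 deviations, no agonist response on first addition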;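 further: peak minus trough fluorescence over baseline after final BAM8-22 challenge near maximal dose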
# Target sequence (Q96LB2 whole entry, looked up): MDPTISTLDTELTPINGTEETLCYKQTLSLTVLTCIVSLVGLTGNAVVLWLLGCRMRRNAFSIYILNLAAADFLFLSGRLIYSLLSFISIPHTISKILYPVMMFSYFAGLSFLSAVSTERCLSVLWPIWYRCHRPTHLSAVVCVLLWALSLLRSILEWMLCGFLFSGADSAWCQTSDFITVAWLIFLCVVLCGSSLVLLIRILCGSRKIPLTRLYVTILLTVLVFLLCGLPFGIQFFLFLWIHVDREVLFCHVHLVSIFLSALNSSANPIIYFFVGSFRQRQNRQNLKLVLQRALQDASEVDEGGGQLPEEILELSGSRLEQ
# RGS4 inh – human RGS4 inhibition | P49798 | HEK293 M3R/RGS4 inducible, Fluo-4 calcium flux; hits give high values; triggered by carbachol at its EC20 | B-score at 10 µM | actives 0.45% (n = 310,000) | AID 463165;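 active means B-score, a plate-corrected calcium signal, over three deviations above library mean, with baseline fluorescence within five deviations of library mean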;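 further: RGS4 expression induced by doxycycline in cells with stable M3 receptor; B-score is computed from the integrated fluorescence ratio over baseline after carbachol; higher B-score means a larger calcium signal and so more RGS4 inhibition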
# Target sequence (P49798 whole entry, looked up): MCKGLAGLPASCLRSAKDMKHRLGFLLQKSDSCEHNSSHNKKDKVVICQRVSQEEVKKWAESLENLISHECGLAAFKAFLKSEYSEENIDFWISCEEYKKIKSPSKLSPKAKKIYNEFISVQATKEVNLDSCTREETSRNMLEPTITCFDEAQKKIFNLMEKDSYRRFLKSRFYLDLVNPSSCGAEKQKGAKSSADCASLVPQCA
# RGS4 act – potentiators or activators of RGS4; HEK293 M3R/inducible RGS4, carbachol calcium flux Fluo4; hits give low values; B-score at 10 µM; actives 0.92% (n = 310,000);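 active means B-score of the integrated calcium signal more than 4 SD below the library mean, with starting fluorescence not abnormally high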;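 further: negative B-score means reduced calcium response which marks RGS4 activation or potentiation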
#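 System: HEK293 FlpIn-TREx cells, stable M3R, doxycycline-inducible RGS4. Timing: overnight RGS4 induction, 30 min dye load 37 °C, 20 min compound RT. Also added: carbachol, ECmax concentration. Measured by: Fluo4 fluorescence kinetic imaging of calcium. Evaluation: integrated calcium ratio converted to B score.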
# MrgX1 PAM – allosterically activates human MrgX1 receptor signaling; Q96LB2; actives 0.63% (n = 310,000); MrgX1-HEK293, Fluo-4 calcium flux, FDSS; hits give high values; B-score at 10 µM;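 active means plate-corrected calcium response at least 3 library SD above typical, normal starting fluorescence, not activating the receptor alone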;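 further: compound read alongside a low EC10 to EC30 dose of BAM8-22 agonist; peak minus trough fluorescence over baseline measured at the second addition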
# MrgX1 ag – activates human MrgX1 receptor signaling. Q96LB2. MrgX1-HEK293 cells, Fluo-4 calcium fluorescence, agonist mode; hits give high values. B-score at 10 µM. actives 0.44% (n = 310,000). AID 588627;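 active means calcium response B-score plate-corrected fluorescence ratio at least 3 library SD, with starting fluorescence B-score inside 5 SD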
#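 Material – MrgX1-expressing HEK293 cells · Input – 15,000 cells seeded per well · Dosing – compound as first of three additions · Times – overnight seeding, then 1 h dark dye loading · Measured by – kinetic Fluo-4 NW fluorescence of intracellular calcium · Read-out – B-scored fluorescence response ratio · Benchmarks – positive and negative control wells on each plate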
# PHOSPHO1 block – blocks human PHOSPHO1 phosphatase activity | actives 1.1% (n = 290,000) | recombinant PHOSPHO1, absorbance phosphatase assay | inhibition, % at 13.3 µM; in the data active means inhibition above about 60%
# An asterisk follows results filed as active; i = inactive; x = no result shown.
SMILES,MrgX1 antagonist,RGS4 inh,RGS4 act,MrgX1 PAM,MrgX1 ag,PHOSPHO1 block
CN1CCc2cc3c(c4c2[C@H]1[C@H](O)c1ccccc1-4)OCO3,i,i,-7.4*,i,i,-11
COCCn1c(SCC(=O)Nc2ccc(S(=O)(=O)N(C)C)cc2)nc2ccccc21,i,i,i,i,i,11
O=C(OCc1cccc([N+](=O)[O-])c1)c1ccc2ccccc2n1,i,i,i,12*,i,1
Cc1cnc(CN(C)C(=O)c2ccc3oc(Cc4ccc(Cl)cc4)nc3c2)[nH]1,i,i,-7.2*,i,i,24
CCN(CC)CCNc1nc2cc(OC)c(OC)cc2c2nc(-c3ccccc3)nn12,i,i,i,i,i,-20
CCc1nc2ccccc2n1CCc1ccccc1,i,i,i,i,i,-5
CC(C)Oc1ccc(C(=O)Nc2ccc(N(C)C)cc2)cc1,i,i,i,i,i,76*
Cc1c(Cl)c(C(=O)N2CCCC2)nn1C,i,i,i,i,i,-3
CN(C(=O)c1ccccc1Cl)c1ccccc1C(=O)NCc1ccccc1,i,i,i,i,i,61*
COc1ccc(S(=O)(=O)NNC(=O)Nc2ccc(F)cc2)cc1,i,i,i,i,i,x
O=[N+]([O-])c1ccc(N/N=C/c2ccccc2O)cc1,-4.9*,i,i,i,i,13
Cc1cc(C=C2C(=O)c3ccccc3C2=O)c(C)n1-c1ccccc1,i,i,i,8.5*,i,30
O=C(C1CCN(S(=O)(=O)N2CCC3(CC2)OCCO3)CC1)N1CCN(Cc2ccccc2)CC1,i,i,i,i,i,64*
COc1ccc(S(=O)(=O)/N=C2/NC(=O)/C(=C/c3ccco3)S2)cc1,i,i,i,7.5*,i,0
O=c1[nH]c(/C=C\c2cccc(Cl)c2)nc(O)c1[N+](=O)[O-],i,i,i,i,i,29
Cc1ccc(-c2cc(C(=O)Nc3ccccc3C)c3ccccc3n2)o1,-4.8*,i,i,i,i,-7
CCN1CCN(c2ccc(S(=O)(=O)N3CCOCC3)cc2NC(=O)c2cc(Cl)nc3ccccc23)CC1,i,i,i,i,i,x
O=C(COn1nnc2ccccc21)N1CCN(Cc2ccccc2)CC1,i,i,i,i,i,8
c1ccc(N(c2ccccc2)c2nc(N3CCCC3)nc(-n3ccnc3)n2)cc1,i,i,i,i,i,4
Cc1ccc(NC(=O)N[C@H](C(=O)O)C(C)C)c(C)c1,i,i,i,i,i,28
CCN(CC)S(=O)(=O)c1cc(NC(=O)COc2ccc(C#N)cc2OC)ccc1C,-6.8*,i,i,i,i,-3
CCN(CC)CCN(C(=O)CCS(=O)(=O)c1ccccc1)c1nc2c(C)cc(C)cc2s1,i,i,i,i,i,38
COC(=O)c1c(NC(=O)c2ccco2)sc(C(=O)Nc2ccc(F)cc2)c1C,i,i,i,i,i,1
Cc1ccc(C(=O)NNC(=O)c2ccc(-n3cncn3)c([N+](=O)[O-])c2)cc1,i,i,i,i,i,x
CCCc1nc2ccccc2c(=O)n1NC(=O)c1c(O)c2cccc3c2n(c1=O)CCC3,-5.7*,i,i,i,i,-23
SMILES,MrgX1 antagonist,RGS4 inh,RGS4 act,MrgX1 PAM,MrgX1 ag,PHOSPHO1 block
Cc1ncc(CO)c(/C=N/NC(=S)Nc2cccc(Cl)c2)c1O,i,i,i,i,i,-47
CC1CC(=O)N(c2ccc(Br)cc2)C(=O)C1,i,i,i,i,i,38
O=C(O)CSCC(=O)N(Cc1ccccc1)c1nc(-c2ccccc2)c(-c2ccccc2)s1,-4.7*,i,i,i,i,6
Cn1c(N)c(C(=O)COC(=O)CCc2ccccc2)c(=O)n(C)c1=O,i,i,i,i,i,19
CC(C)CNC(=S)NC(=O)c1ccc([N+](=O)[O-])cc1,i,i,i,10*,i,20
CCCc1ncc(C(O)c2cccc3ccccc23)n1C (stereo not drawn),i,i,i,i,i,6
COc1ccc(/C=N/Nc2nc(C)cc(-c3ccccc3)n2)cc1OC,i,i,-7.3*,i,i,29
CCOC(=O)N1CCN(C(=O)/C(=C/c2ccc(Br)cc2)NC(=O)c2ccc(OC)cc2)CC1,i,i,i,i,i,-5
COc1cc(CNCCc2ccccc2)cc(Br)c1OCC(=O)Nc1ccccc1C,i,i,i,i,i,66*
O=C(OCn1nnc2ccccc2c1=O)c1ccc(O)cc1,i,i,i,12*,i,-3
Nn1c(SC/C=C/c2ccccc2)nnc1-c1ccccn1,i,i,i,i,i,84*
CCN(CC)c1ccc(NC(=O)c2ccc(Br)o2)cc1,i,i,i,i,i,71*
O=C(NC1CCCc2c1cnn2-c1cc(F)cc(F)c1)c1ccncc1 (stereo not drawn),i,i,i,i,i,8
CCOc1ccc(N2C(=O)CS/C2=C(\C(Cl)=C(Cl)Cl)[N+](=O)[O-])cc1,i,i,i,i,i,86*
Cc1c(C(=O)/C=C/c2cccs2)oc2ccc(F)cc12,-6*,i,i,i,i,6
C/C(CCc1ccc2c(c1)OCO2)=N\N=C(/N)SC1CC(=O)N(c2ccccc2F)C1=O (stereo not drawn),i,i,i,i,i,13
COc1ccc2c(CC(=O)N[C@@H](Cc3ccccc3)C(=O)O)cc(=O)oc2c1,i,i,i,i,i,-7
O=C(CCC1CCN(Cc2ccccc2Cl)CC1)NC1CC1,i,i,i,i,i,-50
CCC(C(=O)O/N=C(\N)c1cccc(C)c1)c1ccccc1 (stereo not drawn),i,i,-9.5*,i,i,-5
CCOC(=O)CCc1c(C(=O)OCC)[nH]c(CC)c1C(=O)OCc1ccccc1,i,i,-7.5*,i,i,13
O=C(O)COc1cccc(/C=C2/SC(=S)N(Cc3ccccc3)C2=O)c1,i,5.7*,i,i,i,x
CC1(C)CC(=O)C(C2=NC3(CCCCC3)Cc3ccccc32)=C(O)C1,i,i,i,i,i,53
